Experimental data published in ChEMBL document CHEMBL1127305, “kappa Opioid receptor selective affinity labels: electrophilic benzeneacetamides as kappa-selective opioid antagonists” (J Med Chem, 1994).

Legend:
Assay type in all cases: functional, organism-based
Cavia porcellus [1] = species: Cavia porcellus; assay: Tested for agonist potency by conducting tests on electrically stimulated guinea pig ileal longitudinal muscle preparation; details: Muscle tissue
How it was run: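 Electrically stimulated guinea pig ileal longitudinal muscle preparation. Values are arithmetic means of at least three experiments.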

Cavia porcellus [2] = species: Cavia porcellus; assay: Tested for wash-resistant activity by incubating guinea pig ileal longitudinal muscle (pre-treated with the compound) with naltrexone (500 nM). Number of determinations, n=3; details: Muscle tissue
How it was run: (§1)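 Agonist-treated guinea pig ileal longitudinal muscle was first washed forty times with Krebs' buffer. It was then incubated with naltrexone (500 nM) for 15 min. Read-out was percent recovery of twitch height.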

Cavia porcellus [3] = species: Cavia porcellus; assay: Tested for wash-resistant activity in guinea pig ileal longitudinal muscle preparation, after forty washes with Kreb's buffer pre-incubated with compound; details: Muscle tissue
How it was run: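 Electrically stimulated guinea pig ileal longitudinal muscle was incubated with agonist, then given forty washes with Krebs' buffer. Read-out was percent recovery of twitch height.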

Cavia porcellus [4] = species: Cavia porcellus; assay: Tested for wash-resistant activity after forty post-washes (for removal of naltrexone) with Kreb's buffer pre-incubated with compound
How it was run: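 Agonist-treated guinea pig ileal longitudinal muscle was washed, then incubated with naltrexone (500 nM) for 15 min. A further forty washes with Krebs' buffer followed. Read-out was percent recovery of twitch height.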

Cavia porcellus [5] = species: Cavia porcellus; assay: Tested for wash-resistant activity by incubating guinea pig ileal longitudinal muscle (pre-treated with the compound) with naltrexone (500 nM).Number of determinations, n=3; details: Muscle tissue; how it was run: as §1

In the case of CN(C(=O)Cc1ccc(Cl)c(Cl)c1)[C@H](CN1CCCC1)c1ccccc1 [ICI-199,441], the IC50 (Cavia porcellus [1]) is reported as 0.27 nM, the Recovery (Cavia porcellus [2]) is reported as 59% and the Recovery (Cavia porcellus [3]) is reported as 20%.

CN(C(=O)Cc1ccc(Cl)c(Cl)c1)[C@H](CN1CCCC1)c1cccc(N)c1 was tested, and the IC50 (Cavia porcellus [1]) was 0.17 nM.

COC(=O)/C=C/C(=O)Nc1ccc([C@@H](CN2CCCC2)N(C)C(=O)Cc2ccc(Cl)c(Cl)c2)cc1 was tested, and the IC50 (Cavia porcellus [1]) was 11.2 nM.

In the case of CN(C(=O)Cc1ccc(Cl)c(Cl)c1)[C@H](CN1CCCC1)c1ccc(N=C=S)cc1, the IC50 (Cavia porcellus [1]) is reported as 38.6 nM.

COC(=O)/C=C/C(=O)Nc1cccc([C@@H](CN2CCCC2)N(C)C(=O)Cc2ccc(Cl)c(Cl)c2)c1 was tested, and the IC50 (Cavia porcellus [1]) was 29 nM.

CN(C(=O)Cc1ccc(Cl)c(Cl)c1)[C@H](CN1CCCC1)c1cccc(N=C=S)c1 gave an IC50 (Cavia porcellus [1]) of 23.8 nM, a Recovery (Cavia porcellus [4]) of 0% and a Recovery (Cavia porcellus [5]) of 41%. For the same compound, the Recovery (Cavia porcellus [3]) was 0%.

CN(C(=O)Cc1ccc(Cl)c(Cl)c1)C(CN1CCCC1)c1ccc(N)cc1 (stereo not drawn) showed an IC50 (Cavia porcellus [1]) of 0.65 nM.

Compound CN(C(=O)Cc1ccc(Cl)c(Cl)c1)[C@@H](CN1CCCC1)c1ccccc1 has an IC50 (Cavia porcellus [1]) of 198 nM.
